HIV Rev-RRE inh: inhibitors of HIV-1 Rev-RRE RNA interaction. 97,000 compounds, 0.79% hits. P05866. Rev peptide-RRE RNA binding, FRET. AID 704. inhibition, % at 8 µM;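 active means inhibition above the screen-wide mean plus 3 SD, cut at about 35% in these data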;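 further: 0% = median DMSO wells and 100% = median Neomycin B control wells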
Target sequence (P05866 whole entry, looked up): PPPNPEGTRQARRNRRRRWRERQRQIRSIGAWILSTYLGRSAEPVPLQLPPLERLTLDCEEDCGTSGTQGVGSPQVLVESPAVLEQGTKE
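Assay system: Rev peptide and RRE RNA, both fluorescently labelled; times: 5 min preincubation and 15 min binding, 25 °C; detection: FRET, ex 480 nm, em 540 and 671 nm; read-out basis: % inhibition from 671/540 nm acceptor-to-donor ratio, scaled between controls; benchmarks: DMSO low control, neomycin B high control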
GALR2 blocker: GALR2 (human) receptor antagonism; O43603; GALR2-expressing cells, antagonist mode; inhibition, % at 4 µM; 140,000 compounds, 0.39% hits;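 further: cells stimulated with galanin 1-16 at roughly its EC80; 0% = agonist challenge control and 100% = basal control without agonist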
Target sequence (O43603 whole entry, looked up): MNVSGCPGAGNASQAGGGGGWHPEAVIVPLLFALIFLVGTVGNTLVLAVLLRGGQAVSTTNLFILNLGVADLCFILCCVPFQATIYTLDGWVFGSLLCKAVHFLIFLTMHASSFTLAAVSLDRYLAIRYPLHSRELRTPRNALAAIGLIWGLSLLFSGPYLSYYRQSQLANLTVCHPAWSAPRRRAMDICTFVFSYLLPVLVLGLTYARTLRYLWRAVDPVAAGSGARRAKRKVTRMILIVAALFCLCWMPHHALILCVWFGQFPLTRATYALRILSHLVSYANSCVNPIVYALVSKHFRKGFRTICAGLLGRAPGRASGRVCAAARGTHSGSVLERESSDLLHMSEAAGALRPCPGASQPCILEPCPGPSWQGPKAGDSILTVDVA
S1P2 agonist: agonists of human S1P2 receptor; S1P2-expressing cell line, agonist reporter read-out; activation, % at 4.5 µM; 97,000 compounds, 0.46% hits; O95136; in the data active means activation above about 16%;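 further: 0% = vehicle low control and 100% = maximal reference agonist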
GALR2 ag: agonists of human galanin receptor 2 (GALR2) | GALR2-expressing cells, agonist activation read-out | AID 803 | activation, % (test concentration not listed) | 140,000 compounds, 0.48% hits; in the data active means activation above about 5%, passing the limit was not always enough;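 further: 0% = vehicle buffer wells and 100% = reference agonist at full effect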
S1P2 blocker: blocks the human S1P2 receptor; O95136; inhibition, % at 5 µM; cell-based S1P2 antagonist assay, inhibition at 5 uM; 97,000 compounds, 0.21% hits; AID 736; in the data active means inhibition above about 45%;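 further: CRE beta-lactamase reporter cells expressing human S1P2 stimulated with S1P; 0% = agonist at EC80 alone and 100% = agonist plus reference antagonist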
GALR2 ant conf: confirmation of human galanin receptor 2 (GALR2) antagonists | shares compounds with GALR2 blocker | GALR2-expressing cells, antagonist mode, inhibition | inhibition, % at 4 µM | 480 compounds, 60% hits;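 further: cells stimulated with galanin at about its EC80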
BLA inh counter: counter-screen for GALR2 antagonists: beta-lactamase reporter inhibitors; shares compounds with GALR2 blocker; CHO NFAT-BLA reporter, beta-lactamase FRET, thapsigargin-stimulated; inhibition, % at 4.2 µM; 480 compounds, 36% hits; AID 867;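 active means inhibition above the mean inhibition across tested compounds plus 3 SD, cut at about 27% in these data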;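 further: 0% = 500 nM thapsigargin stimulated wells and 100% = unstimulated BSA only wells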
* hit, by the source's call; nt = no result given; [ ] = dose if it differs, or a comment. Rows were chosen to be rich in hits. Some 1.6% of all compounds tested hit in one or more screens of this group. Unless noted, no stated cut-off is given here; in the data, active means inhibition above about 27%; inactive means the rest.

SMILES | HIV Rev-RRE inh | GALR2 blocker | S1P2 agonist | GALR2 ag | S1P2 blocker | GALR2 ant conf | BLA inh counter
O=C(NCCN1CCOCC1)c1csc2c1CCCC2 | 1.9 | -17.2 | -1.9 | 0.5 | -11.7 | nt | nt
O=C(Cn1ncc(Cl)c(Cl)c1=O)NCC1CCCCC1 | nt | 46.7* | nt | 0.6 | nt | 33.4* | 18.0
COc1ccccc1S(=O)(=O)Nc1ccc2cn[nH]c2c1 | nt | 27.4* | nt | -1.7 | nt | 19.8 | 10.2
NC(=O)c1c(-c2ccc(Cl)cc2Cl)csc1NC(=O)Cc1ccccc1 | nt | 34.3* | nt | 0.5 | nt | 31.1* | 16.8
O=C(CN1CCN(Cc2ccccc2Cl)CC1)N/N=C/C=C/c1ccccc1[N+](=O)[O-] | nt | 3.6 | nt | -0.9 | nt | nt | nt
Nc1c(C(=O)Nc2nccs2)sc2nc(-c3cccs3)cc(C(F)(F)F)c12 | 104.0*[fluorescence artefact?] | 47.1* | -6.9 | -1.0 | 19.2 | 26.8 | 15.4
N#Cc1c(N)n(CCNC(=O)c2ccccc2)c2nc3ccccc3nc12 | nt | -3.3 | nt | 0.5 | nt | nt | nt
CCCCCOc1ccc(Br)cc1/C(C)=N/NC1=NCCN1 | 2.0 | 28.1* | -5.5 | -0.3 | 20.8 | 8.4 | 27.6*
Cc1cc(C)cc(C(=O)NCC(=O)OCC(=O)c2cc(C)n(CC(F)(F)F)c2C)c1 | nt | -9.9 | nt | -0.9 | nt | nt | nt
Cc1onc(-c2ccccc2)c1C(=O)Nc1nc2c(s1)CCCC2 | 15.0 | 27.4* | -1.9 | -1.1 | -9.5 | 7.9 | 3.5
COC(=O)c1cc(NS(=O)(=O)c2ccc(N3CCC(C)CC3)c([N+](=O)[O-])c2)cc(C(=O)OC)c1 | nt | -1.6 | nt | -1.7 | nt | nt | nt
Cc1ccc(-c2nc(N3CCOCC3)sc2C(=O)N2CCCCC2)cc1 | nt | -4.4 | nt | -1.9 | nt | nt | nt
CC(C)Cn1c(N)c(C(=O)CSc2cc(Cl)ccc2Cl)c(=O)n(C)c1=O | nt | 5.5 | nt | -1.2 | nt | nt | nt
O=C(CCl)N1N=C(c2ccco2)CC1c1cccs1 (stereo unspecified) | nt | 28.6* | nt | -1.0 | nt | 33.1* | 17.6
N=C(N)N1CCc2ccccc2C1 | nt | 13.3 | nt | -1.4 | nt | nt | nt
Cc1ccccc1Nc1cccc2nonc12 | nt | 33.1* | nt | -2.8 | nt | 37.6* | 46.8*
CCOC(=O)c1cc([N+](=O)[O-])c([N+](=O)[O-])cc1NC(C)=O | nt | 41.2* | nt | -0.7 | nt | 48.4* | 7.4
Nc1c(C(=O)NCc2ccco2)c2nc3ccccc3nc2n1CCc1ccccc1F | 15.2 | -12.5 | 4.1 | 7.1 | 6.1 | nt | nt
O=[N+]([O-])c1c(NCCCO)cc(SCc2ccco2)c2nonc12 | nt | 2.3 | nt | 0.2 | nt | nt | nt
Cc1nc2nc(-c3cccs3)cn2nc1C | 30.4 | 28.4* | -12.8 | -1.1 | 38.8 | 31.3* | 34.5*
N#Cc1ccc(-n2nccc2-c2cnc3n(c2=O)CCS3)cc1 | 9.0 | -7.7 | -3.4 | -2.9 | -16.9 | nt | nt
COc1ccc(NC2=Nc3cccc4cccc2c34)cc1 | nt | 27.3* | nt | 0.0 | nt | 15.5 | 6.3
CCOC(=O)C1=C(O)/C(=C/c2ccc(OCC(=O)O)c(OC)c2)SC1=Nc1ccc(OCC)cc1 | nt | 9.2 | nt | -0.2 | nt | nt | nt
COc1cc(/C=C2\CC/C(=C\c3cc(OC)c(O)c(OC)c3)C2=O)cc(OC)c1O | nt | 57.8* | nt | -1.7 | nt | 40.7* | 30.5*
CC1(C)OC(=O)N(CCc2ccccc2)C1(C)O (stereo unspecified) | nt | 31.4* | nt | -2.6 | nt | 10.2 | 9.7
SMILES | HIV Rev-RRE inh | GALR2 blocker | S1P2 agonist | GALR2 ag | S1P2 blocker | GALR2 ant conf | BLA inh counter
CC(C)Nc1ncnc2ccc(Br)cc12 | nt | 38.2* | nt | -2.1 | nt | 35.9* | 20.9
Cc1ccc(SC(C)C(=O)Nc2ccccc2C(=O)N2CCOCC2)cc1 (stereo unspecified) | 2.7 | 31.7* | -3.5 | -1.0 | -10.0 | 7.9 | 2.3
COc1ccccc1-n1nc(C(=O)Nc2ccc3c(c2)OCO3)c2ccccc2c1=O | nt | 41.9* | nt | -1.9 | nt | 26.4 | 31.3*
Cc1c(N2C(=O)C(=O)/C(=C(/O)c3ccc(Cl)cc3)C2c2ccccc2)c(=O)n(-c2ccccc2)n1C (stereo unspecified) | nt | 1.6 | nt | -1.4 | nt | nt | nt
COC(=O)c1ccc(COC(=O)c2[nH]c(C)c(C(C)=O)c2C)o1 | 5.6 | 27.4* | -1.8 | -0.3 | 28.6 | 29.9* | 2.1
Nc1nn(-c2ccccc2)c(N)c1N=Nc1ccccc1 | nt | 27.8* | nt | -0.5 | nt | 15.9 | 9.4
Nc1ccc2nc(-c3cccs3)[nH]c2c1 | 5.7 | 27.6* | -3.5 | -1.2 | -13.7 | 3.5 | 2.6
CCNC(=O)COc1ccc(C=O)cc1OC | nt | 65.5* | nt | 0.4 | nt | 5.4 | -5.8
COc1ccc(CS(=O)(=O)/C(Cl)=C(/Cl)C(=O)Nc2ccc(OC)nc2)cc1 | 0.6 | 92.5* | -14.0 | -4.4 | 94.7* | 91.8* | 91.9*
Cc1ccc2nc(CSc3nnc(Cc4cccs4)n3C3CCCCC3)cc(=O)n2c1 | 2.3 | -0.5 | 1.7 | -1.5 | -16.2 | nt | nt
COc1ccc(S(=O)(=O)Nc2cc(Sc3ncn[nH]3)c(O)c3ccccc23)cc1 | -10.4 | 48.8* | -2.4 | 0.0 | 4.6 | 17.5 | 15.9
COc1ccccc1CNC(=O)COC(=O)[C@H](Cc1c[nH]c2ccccc12)NC(=O)c1cccs1 | nt | 2.1 | nt | -0.7 | nt | nt | nt
COC(=O)c1cc2ccccn2c2c(C(=O)OC)c(C(=O)OC)cc1-2 | -5.4 | -1.6 | 1.1 | 0.0 | -4.0 | nt | nt
O=Cc1c(Sc2ccccc2)nc2ccccn2c1=O | 1.3 | -6.1 | -1.4 | 1.2 | -30.7 | nt | nt
CN1CCN(C(=S)SCC(=O)Nc2nc(-c3ccccc3)c(-c3ccccc3)o2)CC1 | nt | -6.8 | nt | -2.3 | nt | nt | nt
Cc1ccc(S(=O)(=O)Nc2ccc(C(=O)OCC(=O)N(CCC#N)c3ccccc3)cc2)cc1C | nt | 1.1 | nt | -1.1 | nt | nt | nt
Cc1cc(C(=O)CSc2nc3ccccc3[nH]2)c(C)n1CC1CCCO1 (stereo unspecified) | 0.3 | 43.3* | -4.5 | -2.0 | 65.7* | 34.0* | 9.4
CCOC(=O)c1ccccc1N/C=C/C(=O)c1cccs1 | nt | 27.2* | nt | -0.8 | nt | 27.0* | 11.4
CC(C)(C)NC(=O)CCN(/N=C/c1ccc([N+](=O)[O-])o1)C1=NS(=O)(=O)c2ccccc21 | nt | 3.5 | nt | 0.5 | nt | nt | nt
O=C(Nc1ccc(S(=O)(=O)N2CCCC2)cc1)c1ccc(CN2CCc3ccccc3C2)cc1 | nt | 7.1 | nt | -1.1 | nt | nt | nt
COc1ccc(-c2cnc3c(c2)CCC3(C#N)C#N)cc1 | nt | 31.3* | nt | 0.6 | nt | 16.8 | 19.5
Cn1c(CNC(=O)Nc2cccc(Cl)c2)nnc1SCc1ccccc1 | 6.2 | 28.5* | -6.7 | -2.0 | 32.6 | 14.5 | 8.4
CCOC(=O)C1=C(Cc2ccc(C)cc2)C(=O)c2ccccc2C1=O | -86.5 | 15.5 | -1.4 | -2.7 | 9.1 | nt | nt
COc1ccc(NC(=O)/C(Cl)=C(/Cl)S(=O)Cc2ccccc2)cn1 (stereo unspecified) | 8.5 | 104.9* | -6.6 | -3.1 | 100.8* | 101.5* | 105.7*
CC(=O)SC(C[N+](=O)[O-])c1cn(C(C)=O)c2ccccc12 (stereo unspecified) | 3.1 | 34.8* | -9.6 | -1.1 | 28.7 | 55.6* | 20.7

Assay outcomes (PubChem)
